Laboratory results: ChEMBL document CHEMBL1153373, “Effect of ring size on conformation and biological activity of cyclic cationic antimicrobial peptides” (J Med Chem, 2009)
In brackets after ≈: the same amount, converted by molar mass. Square brackets hold non-standard residues; d marks the D form. Peptide text beside a SMILES is read from it.

Columns and labels:
[1] = system: Staphylococcus aureus; assay: Antimicrobial activity against Staphylococcus aureus after 24 hrs by standard microtiter dilution method; assay type: functional
[2] = system: Serratia marcescens; assay: Antimicrobial activity against Serratia marcescens after 24 hrs by standard microtiter dilution method; assay type: functional
[3] = system: Acinetobacter calcoaceticus; assay: Antimicrobial activity against Acinetobacter calcoaceticus after 24 hrs by standard microtiter dilution method; assay type: functional
[4] = system: Enterobacter cloacae; assay: Antimicrobial activity against Enterobacter cloacae after 24 hrs by standard microtiter dilution method; assay type: functional
[5] = system: Streptococcus pneumoniae; assay: Antimicrobial activity against Streptococcus pneumoniae after 24 hrs by standard microtiter dilution method; assay type: functional
[6] = system: Escherichia coli; assay: Antimicrobial activity against Escherichia coli after 24 hrs by standard microtiter dilution method; assay type: functional
[7] = system: Corynebacterium jeikeium; assay: Antimicrobial activity against Corynebacterium jeikeium after 24 hrs by standard microtiter dilution method; assay type: functional
[8] = system: Klebsiella pneumoniae; assay: Antimicrobial activity against Klebsiella pneumoniae after 24 hrs by standard microtiter dilution method; assay type: functional
[9] = system: Staphylococcus epidermidis; assay: Antimicrobial activity against Staphylococcus epidermidis after 24 hrs by standard microtiter dilution method; assay type: functional
[10] = system: Enterococcus faecalis; assay: Antimicrobial activity against Enterococcus faecalis after 24 hrs by standard microtiter dilution method; assay type: functional
[11] = system: Candida albicans; assay: Antimicrobial activity against Candida albicans after 24 hrs by standard microtiter dilution method; assay type: functional
Summary of the method: (§1)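 Fungal MICs were determined by standard microtitre dilution, taken as the lowest peptide concentration inhibiting growth after 24 h incubation at 37 °C.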

[12] = system: Stenotrophomonas maltophilia; assay: Antimicrobial activity against Stenotrophomonas maltophilia after 24 hrs by standard microtiter dilution method; assay type: functional
[13] = system: Streptococcus pyogenes; assay: Antimicrobial activity against Streptococcus pyogenes after 24 hrs by standard microtiter dilution method; assay type: functional
[14] = system: Streptococcus mitis; assay: Antimicrobial activity against Streptococcus mitis after 24 hrs by standard microtiter dilution method; assay type: functional
[15] = system: Pseudomonas aeruginosa; assay: Antimicrobial activity against Pseudomonas aeruginosa after 24 hrs by standard microtiter dilution method; assay type: functional
[16] = system: Cryptococcus neoformans; assay: Antimicrobial activity against Cryptococcus neoformans after 24 hrs by standard microtiter dilution method; assay type: functional; summary of the method: as §1
[17] = Therapeutic index, ratio of hemolytic activity in human RBC to MIC for Enterobacter cloacae; settings: human red blood cells (RBC), read-out: TI
[18] = Therapeutic index, ratio of hemolytic activity in human RBC to MIC for Acinetobacter calcoaceticus; settings: human red blood cells (RBC), read-out: TI
[19] = Therapeutic index, ratio of hemolytic activity in human RBC to MIC for Candida albicans; settings: human red blood cells (RBC), read-out: TI
[20] = Therapeutic index, ratio of hemolytic activity in human RBC to MIC for Staphylococcus epidermidis; settings: human red blood cells (RBC), read-out: TI
[21] = Therapeutic index, ratio of hemolytic activity in human RBC to MIC for Streptococcus pneumoniae; settings: human red blood cells (RBC), read-out: TI

MIC [1] [µg/mL]	MIC [2] [µg/mL]	MIC [3] [µg/mL]	MIC [4] [µg/mL]	MIC [5] [µg/mL]	MIC [6] [µg/mL]	MIC [7] [µg/mL]	MIC [8] [µg/mL]	MIC [9] [µg/mL]	MIC [10] [µg/mL]	MIC [11] [µg/mL]	MIC [12] [µg/mL]	MIC [13] [µg/mL]	MIC [14] [µg/mL]	MIC [16] [µg/mL]	SMILES	also measured
16 (≈ 12 µM)	256 (≈ 193 µM)	8 (≈ 6.02 µM)	256 (≈ 193 µM)	2 (≈ 1.5 µM)	64 (≈ 48.1 µM)	2 (≈ 1.5 µM)	32 (≈ 24.1 µM)								CC(C)C[C@@H]1NC(=O)[C@H](CCCCN)NC(=O)[C@H](C(C)C)NC(=O)[C@@H]2CCCN2C(=O)[C@@H](Cc2ccc(O)cc2)NC(=O)[C@H](CC(C)C)NC(=O)[C@H](CCCCN)NC(=O)[C@H](C(C)C)NC(=O)[C@H](CCCCN)NC(=O)[C@@H]2CCCN2C(=O)[C@@H](Cc2ccc(O)cc2)NC1=O	
		2 (≈ 1.28 µM)	128 (≈ 82.2 µM)	0.5 (≈ 0.321 µM)				2 (≈ 1.28 µM)	8 (≈ 5.14 µM)	16 (≈ 10.3 µM)	16 (≈ 10.3 µM)	0.5 (≈ 0.321 µM)			CC(C)C[C@@H]1NC(=O)[C@H](CCCCN)NC(=O)[C@H](C(C)C)NC(=O)[C@H](CCCCN)NC(=O)[C@H](CC(C)C)NC(=O)[C@@H]2CCCN2C(=O)[C@@H](Cc2ccc(O)cc2)NC(=O)[C@H](C(C)C)NC(=O)[C@H](CCCCN)NC(=O)[C@H](CCCCN)NC(=O)[C@H](C(C)C)NC(=O)[C@@H]2CCCN2C(=O)[C@@H](Cc2ccc(O)cc2)NC1=O (cyclo(KKV[dY]PLKVKL[dY]PV))	
256 (≈ 190 µM)	256 (≈ 190 µM)		256 (≈ 190 µM)	256 (≈ 190 µM)			256 (≈ 190 µM)	256 (≈ 190 µM)	256 (≈ 190 µM)	256 (≈ 190 µM)	256 (≈ 190 µM)		64 (≈ 47.6 µM)	128 (≈ 95.2 µM)	CC(C)C[C@@H]1NC(=O)[C@H](CCCCN)NC(=O)[C@H](C(C)C)NC(=O)[C@H](CCCCN)NC(=O)[C@@H]2CCCN2C(=O)[C@@H](Cc2ccc(O)cc2)NC(=O)[C@H](CCCCN)NC(=O)[C@H](CCCCN)NC(=O)[C@H](C(C)C)NC(=O)[C@@H]2CCCN2C(=O)[C@@H](Cc2ccc(O)cc2)NC1=O (cyclo(VKK[dY]PKVKL[dY]P))	MIC [15]: 256 µg/mL (≈ 190 µM)
4 (≈ 2.59 µM)	256 (≈ 166 µM)	4 (≈ 2.59 µM)	256 (≈ 166 µM)	0.5 (≈ 0.324 µM)	64 (≈ 41.5 µM)	4 (≈ 2.59 µM)		4 (≈ 2.59 µM)	4 (≈ 2.59 µM)	32 (≈ 20.8 µM)	32 (≈ 20.8 µM)	0.5 (≈ 0.324 µM)	1 (≈ 0.649 µM)		CC(C)C[C@@H]1NC(=O)[C@H](CCCCN)NC(=O)[C@H](C(C)C)NC(=O)[C@@H]2CCCN2C(=O)[C@@H](Cc2ccc(O)cc2)NC(=O)[C@H](CC(C)C)NC(=O)[C@H](CCCCN)NC(=O)[C@H](C(C)C)NC(=O)[C@H](CCCCN)NC(=O)[C@H](CC(C)C)NC(=O)[C@@H]2CCCN2C(=O)[C@@H](Cc2ccc(O)cc2)NC(=O)[C@H](C(C)C)NC1=O	MIC [15]: 256 µg/mL (≈ 166 µM)
64 (≈ 43.9 µM)	256 (≈ 176 µM)	16 (≈ 11 µM)	256 (≈ 176 µM)	16 (≈ 11 µM)			64 (≈ 43.9 µM)	64 (≈ 43.9 µM)	64 (≈ 43.9 µM)		128 (≈ 87.8 µM)	2 (≈ 1.37 µM)		16 (≈ 11 µM)	CC(C)C[C@@H]1NC(=O)[C@H](CCCCN)NC(=O)[C@H](C(C)C)NC(=O)[C@@H]2CCCN2C(=O)[C@@H](Cc2ccc(O)cc2)NC(=O)[C@H](CC(C)C)NC(=O)[C@H](CCCCN)NC(=O)[C@H](C(C)C)NC(=O)[C@H](CCCCN)NC(=O)[C@@H]2CCCN2C(=O)[C@@H](Cc2ccc(O)cc2)NC(=O)[C@H](CCCCN)NC1=O (cyclo(KLK[dY]PKVKL[dY]PV))	
		2 (≈ 1.04 µM)	64 (≈ 33.2 µM)	1 (≈ 0.519 µM)	4 (≈ 2.08 µM)			2 (≈ 1.04 µM)	4 (≈ 2.08 µM)	64 (≈ 33.2 µM)				64 (≈ 33.2 µM)	CC(C)C[C@@H]1NC(=O)[C@H](CCCCN)NC(=O)[C@H](C(C)C)NC(=O)[C@@H]2CCCN2C(=O)[C@@H](Cc2ccc(O)cc2)NC(=O)[C@H](CC(C)C)NC(=O)[C@H](CCCCN)NC(=O)[C@H](C(C)C)NC(=O)[C@H](CCCCN)NC(=O)[C@H](CC(C)C)NC(=O)[C@H](CCCCN)NC(=O)[C@@H]2CCCN2C(=O)[C@@H](Cc2ccc(O)cc2)NC(=O)[C@H](CCCCN)NC(=O)[C@H](C(C)C)NC(=O)[C@H](CCCCN)NC1=O (cyclo(VKLKVK[dY]PKLKVKL[dY]P))	
32 (≈ 17.8 µM)	256 (≈ 142 µM)		256 (≈ 142 µM)		16 (≈ 8.9 µM)	1 (≈ 0.556 µM)	8 (≈ 4.45 µM)	16 (≈ 8.9 µM)	4 (≈ 2.22 µM)		8 (≈ 4.45 µM)		4 (≈ 2.22 µM)		CC(C)C[C@@H]1NC(=O)[C@H](CCCCN)NC(=O)[C@@H]2CCCN2C(=O)[C@@H](Cc2ccc(O)cc2)NC(=O)[C@H](CCCCN)NC(=O)[C@H](C(C)C)NC(=O)[C@H](CC(C)C)NC(=O)[C@H](CCCCN)NC(=O)[C@H](C(C)C)NC(=O)[C@@H]2CCCN2C(=O)[C@@H](Cc2ccc(O)cc2)NC(=O)[C@H](CC(C)C)NC(=O)[C@H](CCCCN)NC(=O)[C@H](C(C)C)NC(=O)[C@H](CCCCN)NC1=O (cyclo(VKLVK[dY]PKLKVKL[dY]P))	
4 (≈ 2.55 µM)					16 (≈ 10.2 µM)	2 (≈ 1.27 µM)	8 (≈ 5.09 µM)		4 (≈ 2.55 µM)				0.5 (≈ 0.318 µM)		CC(C)C[C@@H]1NC(=O)[C@H](CCCCN)NC(=O)[C@H](C(C)C)NC(=O)[C@@H]2CCCN2C(=O)[C@@H](Cc2ccc(O)cc2)NC(=O)[C@H](CC(C)C)NC(=O)[C@H](CCCCN)NC(=O)[C@H](C(C)C)NC(=O)[C@H](CCCCN)NC(=O)[C@H](CC(C)C)NC(=O)[C@@H]2CCCN2C(=O)[C@@H](Cc2ccc(O)cc2)NC(=O)[C@H](CCCCN)NC1=O (cyclo(VKLK[dY]PLKVKL[dY]P))	
															CC(C)C[C@@H]1NC(=O)[C@H](CCCCN)NC(=O)[C@H](C(C)C)NC(=O)[C@@H]2CCCN2C(=O)[C@@H](Cc2ccc(O)cc2)NC(=O)[C@H](CC(C)C)NC(=O)[C@H](CCCCN)NC(=O)[C@H](C(C)C)NC(=O)[C@H](CCCCN)NC(=O)[C@H](CC(C)C)NC(=O)[C@H](CCCCN)NC(=O)[C@@H]2CCCN2C(=O)[C@@H](Cc2ccc(O)cc2)NC(=O)[C@H](C(C)C)NC(=O)[C@H](CCCCN)NC1=O (cyclo(VKLKV[dY]PKLKVKL[dY]P)) [listing 1 of 2 here]	selectivity ratio [17]: 2
															CC(C)C[C@@H]1NC(=O)[C@H](CCCCN)NC(=O)[C@H](C(C)C)NC(=O)[C@@H]2CCCN2C(=O)[C@@H](Cc2ccc(O)cc2)NC(=O)[C@H](CC(C)C)NC(=O)[C@H](CCCCN)NC(=O)[C@H](C(C)C)NC(=O)[C@@H]2CCCN2C(=O)[C@@H](Cc2ccc(O)cc2)NC(=O)[C@H](CCCCN)NC1=O (cyclo(VKLK[dY]PVKL[dY]P)) [listing 1 of 2 here]	selectivity ratio [18]: 255; selectivity ratio [19]: 16; selectivity ratio [20]: 128; selectivity ratio [21]: 255
64 (≈ 35 µM)	256 (≈ 140 µM)	2 (≈ 1.09 µM)				8 (≈ 4.38 µM)	8 (≈ 4.38 µM)		8 (≈ 4.38 µM)	64 (≈ 35 µM)			8 (≈ 4.38 µM)	64 (≈ 35 µM)	CC(C)C[C@@H]1NC(=O)[C@H](CCCCN)NC(=O)[C@H](C(C)C)NC(=O)[C@@H]2CCCN2C(=O)[C@@H](Cc2ccc(O)cc2)NC(=O)[C@H](CC(C)C)NC(=O)[C@H](CCCCN)NC(=O)[C@H](C(C)C)NC(=O)[C@H](CCCCN)NC(=O)[C@H](CC(C)C)NC(=O)[C@H](CCCCN)NC(=O)[C@@H]2CCCN2C(=O)[C@@H](Cc2ccc(O)cc2)NC(=O)[C@H](CCCCN)NC(=O)[C@H](CCCCN)NC1=O (cyclo(VKLKK[dY]PKLKVKL[dY]P))	
2 (≈ 1.11 µM)		2 (≈ 1.11 µM)		0.5 (≈ 0.278 µM)		2 (≈ 1.11 µM)	8 (≈ 4.45 µM)		2 (≈ 1.11 µM)		4 (≈ 2.22 µM)	0.5 (≈ 0.278 µM)	0.5 (≈ 0.278 µM)	1 (≈ 0.556 µM)	CC(C)C[C@@H]1NC(=O)[C@H](CCCCN)NC(=O)[C@H](C(C)C)NC(=O)[C@@H]2CCCN2C(=O)[C@@H](Cc2ccc(O)cc2)NC(=O)[C@H](CC(C)C)NC(=O)[C@H](CCCCN)NC(=O)[C@H](C(C)C)NC(=O)[C@H](CCCCN)NC(=O)[C@H](CC(C)C)NC(=O)[C@H](CCCCN)NC(=O)[C@@H]2CCCN2C(=O)[C@@H](Cc2ccc(O)cc2)NC(=O)[C@H](C(C)C)NC(=O)[C@H](CCCCN)NC1=O (cyclo(VKLKV[dY]PKLKVKL[dY]P)) [listing 2 of 2 here]	
64 (≈ 48.1 µM)		8 (≈ 6.02 µM)	256 (≈ 193 µM)	8 (≈ 6.02 µM)	64 (≈ 48.1 µM)	2 (≈ 1.5 µM)	64 (≈ 48.1 µM)		32 (≈ 24.1 µM)		64 (≈ 48.1 µM)			32 (≈ 24.1 µM)	CC(C)C[C@@H]1NC(=O)[C@H](CCCCN)NC(=O)[C@H](C(C)C)NC(=O)[C@@H]2CCCN2C(=O)[C@@H](Cc2ccc(O)cc2)NC(=O)[C@H](CC(C)C)NC(=O)[C@H](CCCCN)NC(=O)[C@H](C(C)C)NC(=O)[C@@H]2CCCN2C(=O)[C@@H](Cc2ccc(O)cc2)NC(=O)[C@H](CCCCN)NC1=O (cyclo(VKLK[dY]PVKL[dY]P)) [listing 2 of 2 here]	MIC [15]: 256 µg/mL (≈ 193 µM)
